Assay [1] has as its target T1, Peroxisome proliferator-activated receptor alpha (Homo sapiens) (UniProt Q07869).
T1 sequence (whole entry): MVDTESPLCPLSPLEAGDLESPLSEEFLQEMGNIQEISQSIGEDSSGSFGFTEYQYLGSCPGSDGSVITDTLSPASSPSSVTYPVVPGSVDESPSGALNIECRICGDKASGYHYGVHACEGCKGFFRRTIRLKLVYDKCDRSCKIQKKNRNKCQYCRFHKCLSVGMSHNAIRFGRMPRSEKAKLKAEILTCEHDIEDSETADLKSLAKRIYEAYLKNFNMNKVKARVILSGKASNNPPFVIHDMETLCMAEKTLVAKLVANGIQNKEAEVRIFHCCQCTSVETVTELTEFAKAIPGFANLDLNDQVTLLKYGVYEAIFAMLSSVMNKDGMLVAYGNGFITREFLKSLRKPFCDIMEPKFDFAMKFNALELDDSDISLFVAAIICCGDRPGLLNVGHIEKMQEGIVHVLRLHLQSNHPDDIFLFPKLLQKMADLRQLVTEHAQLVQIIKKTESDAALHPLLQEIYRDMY
In words: Transactivation of PPARalpha expressed in HEK293A cells co-expressing GAL4 at 150 uM after 16 to 18 hrs by luciferase reporter gene assay relative to control. Type of assay: cell-based. To be noted: HEK293-A. An outline of the steps:
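Single-concentration agonist-mode transactivation: GAL4–PPARα or GAL4–PPARγ chimera, calcium-phosphate transfected into HEK293A cells with reporter, renilla and pGEM plasmids. […] Firefly luciferase read after 16–18 h. Values are ± SEM.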

Assay [2] deals with T1, Peroxisome proliferator-activated receptor alpha (Homo sapiens). The assay can be described thus: (§1) Antagonist activity at PPARalpha expressed in HEK293 cells co-expressing GAL4 assessed as inhibition of GW7647-induced transactivation activity after 16 to 18 hrs by luciferase reporter gene assay. Type of assay: functional, cell-based. A digest of the protocol: (§2)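 GAL4–PPARα chimera in HEK293A cells grown to 70–80% confluency over 16 h, then switched to serum-free medium. Cells co-transfected by calcium phosphate with reporter, renilla, pGEM and receptor plasmids. […] Firefly luciferase read after 16–18 h. Five concentrations, 1–150 µM, at least three separate experiments, IC50 ± SEM.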
(In general: In a reporter assay the amount or activity of a reporter protein is the signal.)

Assay [3] has as its target T2, Peroxisome proliferator-activated receptor alpha (Homo sapiens, UniProt Q07869).
T2 sequence (Q07869 whole entry): T1 sequence (whole entry)
The description is as §1. Type of assay: functional, cell-based. An outline of the steps:
as §2

The target of assay [4] is T2, Peroxisome proliferator-activated receptor alpha. The assay can be described thus: Binding affinity to PPARalpha LBD after 2 hrs by TR-FRET analysis. An outline of the steps: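 TR-FRET competitive binding to PPARα LBD. Five concentrations, three independent experiments. After 2 h incubation, excitation at 340 nm, emission at 520 nm (fluorescein acceptor) and 495 nm (terbium donor). Ratio 520/495 used to derive IC50.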
For orientation: TR-FRET usually uses a lanthanide donor and a delayed reading to cut background.

Assay [5] concerns the target T1, Peroxisome proliferator-activated receptor alpha (Homo sapiens). In words: Binding affinity to PPARalpha LBD at 100 uM after 2 hrs by TR-FRET analysis. An outline of the steps:
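After 2 h incubation, excitation at 340 nm and emission at 520 and 495 nm. The 520/495 ratio is normalized to clofibric acid as 100%.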

For assay [6] the target is unchanged. In words: Transactivation of PPARalpha expressed in HEK293A cells co-expressing GAL4 at 1 to 150 uM after 16 to 18 hrs by luciferase reporter gene assay. In kind it is cell-based. To be noted: HEK293-A. A digest of the protocol: (§3)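 HEK293A cells cultured to 70–80% confluency, moved to serum-free medium, then calcium-phosphate co-transfected with GAL4–PPARα, luciferase reporter, renilla and pGEM plasmids. Compounds added 6 h after transfection and run in agonist mode. Firefly luciferase activity measured after 16–18 h. Five concentrations from 1 to 150 µM, at least three separate experiments, EC50 ± SEM.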

Assay [7] has as its target T3, Peroxisome proliferator-activated receptor gamma (Homo sapiens) (UniProt P37231).
T3 sequence (whole entry): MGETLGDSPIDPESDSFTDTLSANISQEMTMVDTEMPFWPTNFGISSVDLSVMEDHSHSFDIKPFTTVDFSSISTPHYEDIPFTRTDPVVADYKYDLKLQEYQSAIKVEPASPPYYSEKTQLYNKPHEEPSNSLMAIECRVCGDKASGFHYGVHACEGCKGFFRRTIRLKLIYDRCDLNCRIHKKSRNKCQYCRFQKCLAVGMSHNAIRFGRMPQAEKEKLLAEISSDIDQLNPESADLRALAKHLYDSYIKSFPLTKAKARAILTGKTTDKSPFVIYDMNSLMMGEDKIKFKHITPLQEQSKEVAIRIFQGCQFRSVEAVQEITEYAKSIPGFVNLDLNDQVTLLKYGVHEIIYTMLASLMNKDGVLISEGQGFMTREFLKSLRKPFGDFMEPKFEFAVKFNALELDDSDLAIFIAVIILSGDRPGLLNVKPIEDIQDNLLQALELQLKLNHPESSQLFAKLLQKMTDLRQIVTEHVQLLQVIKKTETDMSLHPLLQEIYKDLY
In words: Transactivation of PPARgamma expressed in HEK293A cells co-expressing GAL4 at the concentration corresponding to IC50 or EC50 on PPARalpha after 16 to 18 hrs by luciferase reporter gene assay. To be noted: HEK293-A.

Assay [8] deals with T3, Peroxisome proliferator-activated receptor gamma (Homo sapiens). The assay can be described thus: Antagonist activity at PPARgamma expressed in HEK293A cells co-expressing GAL4 after 16 to 18 hrs by luciferase reporter gene assay. Type of assay: functional, cell-based. As to conditions: HEK293-A.
Assay [9] concerns the target T1, Peroxisome proliferator-activated receptor alpha (Homo sapiens). The assay can be described thus: Antagonist activity at PPARalpha expressed in HEK293A cells co-expressing GAL4 assessed as inhibition of GW7647-induced transactivation activity at 1 to 150 uM after 16 to 18 hrs by luciferase reporter gene assay. In kind it is functional, cell-based. To be noted: HEK293-A. A digest of the protocol: as §2

The target in assay [10] is T2, Peroxisome proliferator-activated receptor alpha. In words: Transactivation of PPARalpha expressed in HEK293A cells co-expressing GAL4 after 16 to 18 hrs by luciferase reporter gene assay. Type of assay: cell-based, HEK293-A. An outline of the steps: as §3

The structures appear in SMILES notation. Activity calls are given as the source filed them. The calls are words filed in the database; no cut-off is given here.

The IC50 is the concentration needed to halve the response being measured. On to `CCCCC(Sc1nc2cc(Cl)ccc2s1)C(=O)NS(C)(=O)=O` (stereo unspecified), for which the fold change (FC) in assay [1] is 0.08. The inhibition entry in assay [2] was “Dose-dependent effect”. Moreover, the figures for the IC50 in assay [3] and in [4] were 800 nM and 600 nM, respectively. The Activity in [5] came to 117%. Also, the result in assay [6] was inactive.
Take `CC(C)C(Sc1nc2cc(Cl)ccc2s1)C(=O)NS(C)(=O)=O` (stereo unspecified): the fold change (FC) in assay [1] was 0.47. Further, the IC50 in assay [3] worked out at 46500 nM. Also, the outcome in [5] and in [7] was Active. For the same compound, in assay [6], the outcome was inactive.
Consider `CCCCCCC(Sc1nc2cc(Cl)ccc2s1)C(=O)NS(C)(=O)=O` (stereo unspecified), for which, in assay [1], the fold change (FC) was determined as 0.04. Moreover, the half-inhibitory concentration (IC50) in assay [3] was 5100 nM. For the same compound, the inhibition result in assay [8] is “Active”. Moreover, in assay [5], the outcome was Active. Also, the outcome in [6] was inactive.
As for `CC(C)(Oc1ccc(C(=O)c2ccc(Cl)cc2)cc1)C(=O)NS(C)(=O)=O`, the fold change (FC) in assay [1] was found to be 1.1. In assay [5], this compound displayed an Activity of 128%. Also, the result in [6] was inactive. In [9], the inhibition result is “inactive”.
For orientation: EC50 means the concentration at which the effect is half-maximal. The low end stands for higher potency in that assay, the high end for lower potency in that assay. `Cc1ccc(C)c(OCCCC(C)(C)C(=O)NS(C)(=O)=O)c1`: the fold change (FC) in [1] came out at 1.55. Moreover, the EC50 in [10] was determined as 7100 nM. Besides, the Activity in assay [5] came out at 118%. In addition, the inhibition result in assay [9] was “inactive”. Further, in [7], the result was Active.
Regarding `CC(C)(Oc1ccc(Cl)cc1)C(=O)O`, the fold change (FC) in assay [1] came out at 1.6. For the same compound, in assay [9], the inhibition result is “inactive”.
For the compound `CS(=O)(=O)NC(=O)C(Sc1nc2cc(Cl)ccc2s1)c1ccccc1` (stereo unspecified), the fold change (FC) in assay [1] is 0.07. For the same compound, the half-inhibitory concentration (IC50) in [3] stood at 900 nM; in assay [4], 950 nM. In assay [8], the inhibition result is “Active”. Besides, in [5], the Activity was 95.3%. For the same compound, in assay [6], the outcome was inactive.
As to `CCCC(Sc1nc2ccc(OCC)cc2s1)C(=O)NS(C)(=O)=O` (stereo unspecified), the fold change (FC) in assay [1] worked out at 0.36. For the same compound, the IC50 was 8870 nM in [3] and 480 nM in [4]. In assay [5], this compound registered an Activity of 137%. In [6], the outcome was inactive. Also, the outcome in [7] was Active.
As to `CCOc1ccc2nc(SC(C)C(=O)NS(C)(=O)=O)sc2c1` (stereo unspecified), the fold change (FC) in assay [1] came to 1.84. In addition, the EC50 in assay [10] was determined as 1590 nM. In addition, the result in [5] and in [7] was Active. Also, the inhibition result in [9] is “inactive”.
With `CC(C)(Oc1ccc(Cl)cc1)C(=O)NS(C)(=O)=O`, in assay [1], the fold change (FC) stood at 1.7. The response in [10] was half-maximal at 10700 nM (EC50). In assay [5], the Activity turned out to be 121%. Besides, the inhibition result in [9] was “inactive”. The result in [7] was Active.
For `CC(C)(Oc1ccc(CCNC(=O)c2ccc(Cl)cc2)cc1)C(=O)NS(C)(=O)=O`, the fold change (FC) in [1] stood at 0.44. Besides, the inhibition result in assay [2] is “Dose-dependent effect”. Further, the half-inhibitory concentration (IC50) in assay [3] was 68500 nM. Also, the outcome in assay [5] and in assay [7] was Active. In addition, in assay [6], the result was inactive.
As for `CCCC(Sc1nc2cc(Cl)ccc2s1)C(=O)NS(C)(=O)=O` (stereo unspecified), the fold change (FC) in assay [1] stood at 0.28. In addition, the values for the IC50 in assay [3] and in assay [4] were 600 nM and 890 nM, respectively. Also, the Activity in [5] was found to be 80.9%. In addition, in assay [6], the outcome was inactive. Besides, in assay [7], the outcome was Active.
